Results taken from ChEMBL document CHEMBL2346587, “Design, synthesis, and evaluation of a water-soluble antofine analogue with high antiproliferative and antitumor activity” (Bioorg Med Chem, 2013).
≈ marks a conversion by molar mass, not a printed value.

Columns and labels:
SK-HEP1 = assay: Cytotoxicity against human SKHEP1 cells after 72 hrs by SRB assay; type: functional, cell-based; conditions: SK-HEP1, 72 h
Method in brief: (§1)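 SRB growth assay: 5 × 10^3 cells/well exposed to a concentration series for 72 h; fixed in 10% TCA 30 min at 4 °C, stained with 0.4% SRB in 1% acetic acid 30 min, dye dissolved in 10 mM Tris pH 10.0, absorbance at 515 nm. Viability relative to vehicle control; IC50 by non-linear regression; at least three experiments. A549-Pa is a paclitaxel-resistant A549 subline.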

SNU-638 = assay: Cytotoxicity against human SNU638 cells after 72 hrs by SRB assay; type: functional, cell-based; conditions: SNU-638, 72 h; method in brief: as §1
HCT-15 = assay: Cytotoxicity against human HCT15 cells after 72 hrs by SRB assay; type: functional, cell-based; conditions: HCT-15, 72 h; method in brief: as §1
[1] = Thermodynamic solubility of the compound in 1:1 mixture of phosphate buffer:ethanol; type: physicochemical
[2] = Thermodynamic solubility of the compound in phosphate buffer at pH 7.4; type: physicochemical; conditions: read-out: Therm_solubility
[3] = target: ATP-dependent translocase ABCB1 (Homo sapiens, UniProt P08183); assay: Inhibition of P-gp activity in human paclitaxel-resistant A549 cells assessed as rhodamine 123 accumulation at 10 nM after 72 hrs by FACS analysis (reference value: 14.4 %); type: cell-based; parameters: scale not given: the % may be the effect or the level left; conditions: a549, 72 h, 0.01 µM
Method in brief: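 Paclitaxel-resistant A549-Pa cells seeded at 1 × 10^5 cells/dish, pretreated with compound for 72 h, then loaded with rhodamine-123 in culture medium at 37 °C, 5% CO2, in the dark for 90 min. Cells were trypsinized, washed twice in ice-cold PBS, and analysed immediately by flow cytometry (488 nm laser; green fluorescence through a 530 nm band-pass filter).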

A549 [4] = assay: Cytotoxicity against human paclitaxel-resistant A549 cells after 72 hrs by SRB assay; type: functional, cell-based; conditions: A549, 72 h; method in brief: as §1
A549 [5] = assay: Cytotoxicity against human A549 cells after 72 hrs by SRB assay; type: functional, cell-based; conditions: A549, 72 h; method in brief: as §1
HCT-116 = assay: Cytotoxicity against human HCT116 cells after 72 hrs by SRB assay; type: functional, cell-based; conditions: HCT-116, 72 h; method in brief: as §1

Sequence of ATP-dependent translocase ABCB1 (P08183 whole entry): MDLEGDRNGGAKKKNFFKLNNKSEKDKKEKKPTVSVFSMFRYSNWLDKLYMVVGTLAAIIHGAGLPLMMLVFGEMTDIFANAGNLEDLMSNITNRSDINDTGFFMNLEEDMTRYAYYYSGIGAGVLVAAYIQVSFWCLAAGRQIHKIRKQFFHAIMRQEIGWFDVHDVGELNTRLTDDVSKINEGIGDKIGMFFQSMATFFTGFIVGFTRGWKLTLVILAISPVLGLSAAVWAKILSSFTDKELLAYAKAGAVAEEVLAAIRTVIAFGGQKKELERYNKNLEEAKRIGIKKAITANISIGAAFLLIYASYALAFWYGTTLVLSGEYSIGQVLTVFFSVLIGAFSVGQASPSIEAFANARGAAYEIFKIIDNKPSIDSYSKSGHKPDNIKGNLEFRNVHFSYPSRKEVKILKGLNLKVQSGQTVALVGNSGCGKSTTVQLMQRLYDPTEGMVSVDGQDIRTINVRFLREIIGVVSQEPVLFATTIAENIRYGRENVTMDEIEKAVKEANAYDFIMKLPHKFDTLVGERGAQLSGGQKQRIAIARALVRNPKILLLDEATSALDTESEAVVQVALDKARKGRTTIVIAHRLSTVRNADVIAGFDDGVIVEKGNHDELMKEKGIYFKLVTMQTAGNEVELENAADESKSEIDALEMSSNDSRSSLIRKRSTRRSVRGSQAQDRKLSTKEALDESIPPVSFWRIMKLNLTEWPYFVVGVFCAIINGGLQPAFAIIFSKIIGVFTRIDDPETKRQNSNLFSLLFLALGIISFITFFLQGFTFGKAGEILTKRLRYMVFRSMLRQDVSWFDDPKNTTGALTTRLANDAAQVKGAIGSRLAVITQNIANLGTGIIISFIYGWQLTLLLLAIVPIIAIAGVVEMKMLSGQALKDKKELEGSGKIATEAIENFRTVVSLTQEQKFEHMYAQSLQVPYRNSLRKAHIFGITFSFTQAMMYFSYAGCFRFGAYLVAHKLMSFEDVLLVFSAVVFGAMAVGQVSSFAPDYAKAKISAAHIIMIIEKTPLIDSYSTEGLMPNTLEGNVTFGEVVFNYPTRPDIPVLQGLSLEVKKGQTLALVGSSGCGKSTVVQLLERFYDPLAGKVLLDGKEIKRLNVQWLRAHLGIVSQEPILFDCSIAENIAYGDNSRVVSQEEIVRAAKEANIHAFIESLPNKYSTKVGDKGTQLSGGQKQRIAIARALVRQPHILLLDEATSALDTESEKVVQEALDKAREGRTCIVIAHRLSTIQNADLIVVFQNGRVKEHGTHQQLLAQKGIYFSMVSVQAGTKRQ

solubility thermodynamic ([1]; 1:1 mixture of phosphate buffer:ethanol, read-out: Therm_solubility)	SMILES	IC50 (SK-HEP1)	IC50 (SNU-638)	IC50 (HCT-15)	Therm_solubility ([1]; buffer)	solubility thermodynamic [2]	Activity [3]	IC50 (A549 [4])	IC50 (A549 [5])	IC50 (HCT-116)
–	COc1ccc2c3c(c4cc(OC)c(OC)cc4c2c1)C[C@H]1CCCN1C3 [(-)-ANTOFINE]	8 nM	10 nM	13 nM	47 µg/mL	< 1 µg/mL	37.9%	18 nM	11 nM	8 nM
–	COc1ccc2c3c(c4cc(OC)c(OC)cc4c2c1)C[C@]1(CO)CCCN1C3	540 nM	1490 nM	1420 nM	–	–	–	3660 nM	2270 nM	800 nM
–	COC(=O)C12CCCN1Cc1c(c3cc(OC)c(OC)cc3c3cc(OC)ccc13)C2 (racemic)	> 1000 nM	> 1000 nM	> 1000 nM	–	–	–	> 1000 nM	> 1000 nM	> 1000 nM
–	COc1ccc2c3c(c4cc(OC)c(OC)cc4c2c1)CC1CCCN1C3 (racemic) [(+/-)-ANTOFINE]	16 nM	21 nM	25 nM	–	–	–	22 nM	20 nM	11 nM
1390 µg/mL (≈ 3540 µM)	COc1ccc2c3c(c4cc(OC)c(OC)cc4c2c1)CC1(CO)CCCN1C3 (racemic)	100 nM	92 nM	179 nM	–	656 µg/mL (≈ 1670 µM)	–	204 nM	167 nM	53 nM
–	COc1ccc2c3c(c4cc(OC)c(OC)cc4c2c1)CC1(C(=O)O)CCCN1C3 (racemic)	> 1000 nM	> 1000 nM	> 1000 nM	–	–	–	> 1000 nM	> 1000 nM	> 1000 nM
